Measured values from ChEMBL document CHEMBL1121477, “Noval antitumor nitrosoureas and related compounds and their reactions with DNA” (1980).
“And” between values parts separate entries of the source, which are not always exact repeats. Equal entries are not always repeated.

Legend:
[1] = test system: L1210; assay: Antitumor activity against lymphoid leukemia L1210 cell implanted in mice was measured by number of survivors on day 5 at a dosage of 1.3 mg/kg (6/6); format: functional, Mus musculus
[2] = test system: L1210; assay: Antitumor activity against lymphoid leukemia L1210 cell implanted in mice was measured by %T/C at a dosage of 1.3 mg/kg; format: functional, Mus musculus
[3] = Percent ability of compound to produce DNA interstrand cross-links was determined by the ethidium fluorescence assay at 6 hr and compared with antileukemic property; format: functional; parameters: concentration or dose not given beside the values
Outline: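 λ-DNA (1.0 A260 unit) was incubated with 5 mM compound in 50 mM potassium phosphate pH 7.2 at 37 °C. Aliquots went into 20 mM potassium phosphate pH 11.8, 0.4 mM EDTA and 0.5 µg/mL ethidium, were heated at 96 °C for 3 min and rapidly cooled. Fluorescence relative to control ×100 gives % DNA molecules with ≥1 interstrand cross-link; accuracy about ±2%.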

[4] = test system: L1210; assay: Antitumor activity against lymphoid leukemia L1210 cell implanted in mice was measured by mean survival of mice expressed as treated/control at a dosage of 1.3 mg/kg (25.3/9.6); format: functional, Mus musculus
[5] = Compound was evaluated for its ability to exhibit alkylating property toward DNA at 5 mM in 180 min; format: functional
Outline: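 Alkylation was measured with PM2 covalently closed circular DNA (1.2 A280 units, 90% CCC) and 5 mM agent in 200 µL at 37 °C. Aliquots were taken into 20 mM potassium phosphate pH 11.8, 0.4 mM EDTA and 0.5 µg/mL ethidium, heated at 96 °C for 4 min, then rapidly cooled. Fluorescence loss relative to control gives the extent of alkylation.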

[6] = test system: L1210; assay: Antitumor activity against lymphoid leukemia L1210 cell implanted in mice was measured by wt.change of treated mice minus wt. change of control mice at 1.3 mg/kg from day 0-5 (-2.9/0.3); format: functional, Mus musculus
[7] = test system: L1210; assay: Antitumor activity against lymphoid leukemia L1210 cell implanted in mice was measured by wt.change of treated mice minus wt. change of control mice at 200 mg/kg from day 0-5 (-1.1/1.4); format: functional, Mus musculus
Outline: (§1)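 L1210 leukemia cells (10^5) implanted intraperitoneally in mice on day 0. Compounds were suspended in saline plus Tween 80 and injected intraperitoneally within 5 min of preparation, following Cancer Chemotherapy National Service Center specifications; dose is given per day. Read-outs were weight change from day 0 to 5 (treated vs control), survivors on day 5, mean survival time treated/control, and %T/C.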

[8] = test system: L1210; assay: Antitumor activity against lymphoid leukemia L1210 cell implanted in mice was measured by number of survivors on day 5 at a dosage of 200 mg/kg (6/6); format: functional, Mus musculus; outline: as §1
[9] = test system: L1210; assay: Antitumor activity against lymphoid leukemia L1210 cell implanted in mice was measured by mean survival of mice expressed as treated/control at a dosage of 200 mg/kg (16.4/16.9); format: functional, Mus musculus; outline: as §1
[10] = test system: L1210; assay: Antitumor activity against lymphoid leukemia L1210 cell implanted in mice was measured by %T/C at a dosage of 200 mg/kg; format: functional, Mus musculus; outline: as §1
[11] = test system: Mus musculus; assay: Antitumor activity against lymphoid leukemia L1210 cell implanted in mice was measured by number of survivors on day 5 at a dosage of 0.9 mg/kg (6/6); format: functional
[12] = test system: Mus musculus; assay: Antitumor activity against lymphoid leukemia L1210 cell implanted in mice was measured by wt.change of treated mice minus wt. change of control mice at 0.9 mg/kg from day 0-5 (-1.4/0.4); format: functional
[13] = test system: Mus musculus; assay: Antitumor activity against lymphoid leukemia L1210 cell implanted in mice was measured by %T/C at a dosage of 0.9 mg/kg; format: functional
[14] = test system: Mus musculus; assay: Antitumor activity against lymphoid leukemia L1210 cell implanted in mice was measured by mean survival of mice expressed as treated/control at a dosage of 0.9 mg/kg (15.6/11.1); format: functional
[15] = test system: L1210; assay: Antitumor activity against lymphoid leukemia L1210 cell implanted in mice was measured by mean survival of mice expressed as treated/control at a dosage of 1 mg/kg (12.3/10.5); format: functional, Mus musculus
[16] = test system: L1210; assay: Antitumor activity against lymphoid leukemia L1210 cell implanted in mice was measured by %T/C at a dosage of 1 mg/kg; format: functional, Mus musculus
[17] = test system: L1210; assay: Antitumor activity against lymphoid leukemia L1210 cell implanted in mice was measured by mean survival of mice expressed as treated/control at a dosage of 200 mg/kg (14.9/9.8); format: functional, Mus musculus; outline: as §1
[18] = test system: L1210; assay: Antitumor activity against lymphoid leukemia L1210 cell implanted in mice was measured by wt.change of treated mice minus wt. change of control mice at 200 mg/kg from day 0-5 (-4.4/1.4); format: functional, Mus musculus; outline: as §1
[19] = test system: L1210; assay: Antitumor activity against lymphoid leukemia L1210 cell implanted in mice was measured by %T/C on a 1-9 day schedule; format: functional, Mus musculus
[20] = test system: L1210; assay: Antitumor activity against lymphoid leukemia L1210 cell implanted in mice was measured by wt.change of treated mice minus wt. change of control mice at 100 mg/kg from day 0-5 (-2.2/1.4); format: functional, Mus musculus; outline: as §1
[21] = test system: L1210; assay: Antitumor activity against lymphoid leukemia L1210 cell implanted in mice was measured by number of survivors on day 5 at a dosage of 100 mg/kg (6/6); format: functional, Mus musculus; outline: as §1
[22] = test system: L1210; assay: Antitumor activity against lymphoid leukemia L1210 cell implanted in mice was measured by %T/C at a dosage of 100 mg/kg; format: functional, Mus musculus; outline: as §1
[23] = test system: L1210; assay: Antitumor activity against lymphoid leukemia L1210 cell implanted in mice was measured by mean survival of mice expressed as treated/control at a dosage of 100 mg/kg (15.4/9.7); format: functional, Mus musculus; outline: as §1

NC(=O)N(CCCl)N=O
Survivals [1]: 6 | T/C [2]: 263% | Activity [3]: 37% | Mean survival [4]: 25.3 time day-1 | Alkylation [5]: 70% | Change in weight [6]: -2.9 g

O=NN(CCSCCO)C(=O)NC1CCCCC1
Change in weight [7]: -1.1 g | Activity [3]: 0% | Survivals [8]: 6 | Alkylation [5]: 96% | Mean survival [9]: 16.4 time day-1 | T/C [10]: 110%

CS(=O)(=O)OCCCl
Alkylation [5]: 0%

CCOC(=O)N(CCCl)N=O
Activity [3]: 12% and 24% and 28% | Survivals [11]: 6 | Change in weight [12]: -1.4 g | T/C [13]: 140% | Mean survival [14]: 15.6 time day-1

Cc1ccc(S(=O)(=O)N(CCCl)N=O)cc1
Mean survival [15]: 12.3 time day-1 | T/C [16]: 117% | Activity [3]: 0%

CC(=O)N(CCCl)N=O
Activity [3]: 44%

O=NN(CCOCCCl)C(=O)NC1CCCCC1
Mean survival [17]: 14.9 time day-1 | Activity [3]: 0% | Survivals [8]: 6 | Alkylation [5]: 66% | Change in weight [18]: -4.4 g | T/C [10]: 152%

Cc1ccc(S(=O)(=O)OCCCl)cc1
Alkylation [5]: 0%

O=NN(CCCl)C(=O)OCCCSSCCCOC(=O)N(CCCl)N=O
Activity [3]: 8% and 25% and 21% | T/C [19]: 136%

CCN(N=O)C(N)=O
Alkylation [5]: 53%

O=S(=O)(OCCCl)C(F)(F)F
Alkylation [5]: 40%

O=NN(CC[S+]([O-])CCCl)C(=O)NC1CCCCC1 (stereo not given)
Change in weight [20]: -2.2 g | Activity [3]: 0% | Survivals [21]: 6 | Alkylation [5]: 84% | T/C [22]: 159% | Mean survival [23]: 15.4 time day-1

O=[N+]([O-])c1ccc(S(=O)(=O)OCCCl)cc1
Alkylation [5]: 0%
